Data published in ChEMBL document CHEMBL4017500 (J Med Chem, 2017).
Blank lines part the entries; values can stand above or below the compound they belong to. Active and inactive are the calls of the source. No cut-off for these calls is given here.

Tests used:
[1] = Inhibition of bacterial MBP-fused NDM1 expressed in Escherichia coli BL21(DE3) ausing chromacef as substrate preincubated for 20 mins followed by substrate addition measured after 0.3 mins; design: species or system Bacteria
Outline: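 Preincubated 20 min, then 3 μM substrate (~3×KM) added. A442 followed ~0.3 min at 25 °C. Activity scaled to uninhibited (100%) and no-enzyme (0%) controls, fitted to a Hill-type equation.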

[2] = Inhibition of bacterial MBP-fused NDM1 expressed in Escherichia coli BL21(DE3) ausing fluorocillin as substrate preincubated for 20 mins followed by substrate addition measured at 1 sec time interval for 25 mins by fluorescence assay; design: species or system Bacteria
Outline: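 NDM-1 pre-incubated 20 min with inhibitor (final 100 μM to 1 nM) in 50 mM HEPES pH 7.0 with 2 mM CHAPS. Reaction started with fluorocillin (final 87 nM, below KM), NDM-1 final 25 pM. Fluorescence read at λex/em 495/525 nm, 10 reads over ~25 min.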

Bacteria [3] = experiment: Binding affinity to bacterial CoCoNDM-1 expressed in Escherichia coli BL21(DE3) assessed as metal stripping at 1 to 2 equiv by 1H NMR spectroscopic method
Outline: (§1)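 Apo-NDM-1 concentrated to ~1 mM and loaded with 2 equiv CoCl2. Samples in 50 mM HEPES, 150 mM NaCl, 10% D2O, pH 6.8. Compounds from 50–100 mM DMSO stocks titrated in ~5 μL aliquots. 1H spectra recorded at 292 K, 300.16 MHz.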

Bacteria [4] = experiment: Binding affinity to bacterial CoCoNDM-1 expressed in Escherichia coli BL21(DE3) assessed as metal stripping at 1 to 2 equiv after 30 mins by UV-Visible spectroscopic method
Outline: (§2)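 Apo-NDM-1 at 300 μM in 50 mM HEPES, 150 mM NaCl, pH 6.8, loaded with 2 molar equiv CoCl2. […] Absorbance read 300–700 nm at 25 °C as difference spectra against buffer blank, normalized at 700 nm.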

Bacteria [5] = experiment: Binding affinity to bacterial NDM-1 expressed in Escherichia coli BL21(DE3) assessed as Zn2+ stripping up to 128 uM after 30 mins by equilibrium dialysis method
Outline: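 NDM-1 (8 μM final) in 50 mM HEPES pH 7.5 mixed with compound at 0–128 μM for 30 min. Then dialyzed 4 h against metal-free 50 mM HEPES pH 7.5. Residual Zn(II) measured by ICP-AES at 213.856 nm.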

Bacteria [6] = experiment: Binding affinity to bacterial NDM-1 expressed in Escherichia coli BL21(DE3) assessed as intrinsic tryptophan fluorescence quenching up to 32 uM after 30 mins by luminescence spectrometric method relative to control
Outline: (§3)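 NDM-1 at 2 μM final in 50 mM HEPES pH 7.5 mixed with compound at 4–32 μM, incubated 30 min. Emission scanned 300–400 nm with excitation at 280 nm. Relative tryptophan fluorescence read at 348 nm, with buffer set to 0% and inhibitor-free NDM-1 to 100%. Control run with 2 μM L-tryptophan in place of enzyme.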

[7] = Fluorescence quenching activity assessed as reduction in tryptophan fluorescence up to 32 uM after 30 mins by luminescence spectrometric method
Outline: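 NDM-1 (2 μM final) in 50 mM HEPES pH 7.5 with compound at 4–32 μM for 30 min. Excitation 280 nm, emission scanned 300–400 nm, intensity taken at 348 nm. Scaled with buffer as 0% and inhibitor-free enzyme as 100%. Free L-tryptophan (2 μM) run as control.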

[8] = Inhibition of bacterial NDM1; design: species or system Bacteria
Outline: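 Chromogenic NDM-1 assay: enzyme (3 nM) pre-incubated 20 min with ~20 inhibitor concentrations in 50 mM HEPES, 1% DMSO, pH 7.0. Chromacef substrate 3 μM (~3×KM). Absorbance at 442 nm followed ~0.3 min at 25 °C.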

[9] = molecular target: Metallo-beta-lactamase type 2 (Serratia marcescens) (UniProt P52699); experiment: Inhibition of Serratia marcescens IMP1 expressed in Escherichia coli BL21(DE3) at 50 uM using chromacef as substrate preincubated for 10 mins followed by substrate addition measured after 20 mins by HTS assay relative to control
Chain of Metallo-beta-lactamase type 2 (Serratia marcescens) (P52699 19-246 limits assumed): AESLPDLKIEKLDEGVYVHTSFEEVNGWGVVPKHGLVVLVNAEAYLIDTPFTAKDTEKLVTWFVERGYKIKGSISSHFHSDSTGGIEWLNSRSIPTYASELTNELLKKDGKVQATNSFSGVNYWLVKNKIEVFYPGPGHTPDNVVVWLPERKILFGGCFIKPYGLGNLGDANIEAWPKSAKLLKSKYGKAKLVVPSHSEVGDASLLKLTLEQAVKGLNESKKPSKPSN
Outline: (§4)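 Colorimetric chromacef screen, final 50 mM HEPES, 2 mM CHAPS, pH 7.0. Substrate added at 3 μM (NDM-1, ~3×KM), 7.2 μM (IMP-1) or 16 μM (VIM-2). […] Percent inhibition calculated.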

[10] = molecular target: Beta-lactamase VIM-2 (Pseudomonas aeruginosa) (UniProt Q9K2N0); experiment: Inhibition of Pseudomonas aeruginosa VIM2 expressed in Escherichia coli BL21(DE3) at 50 uM using chromacef as substrate preincubated for 10 mins followed by substrate addition measured after 20 mins by HTS assay relative to control; outline: as §4
Bacteria [11] = experiment: Inhibition of bacterial MBP-fused NDM1 expressed in Escherichia coli BL21(DE3) at 50 uM using chromacef as substrate preincubated for 10 mins followed by substrate addition measured after 20 mins by HTS assay relative to control; outline: as §4
Bacteria [12] = experiment: Binding affinity to bacterial CoCoNDM-1 expressed in Escherichia coli BL21(DE3) assessed as CoCoNDM-1-compound ternary complex formation at 3 to 5 equiv by 1H NMR spectroscopic method; outline: as §1
Bacteria [13] = experiment: Binding affinity to bacterial CoCoNDM-1 expressed in Escherichia coli BL21(DE3) assessed as CoCoNDM-1-compound ternary complex formation at 1 equiv by 1H […] spectroscopic method
Bacteria [14] = experiment: Binding affinity to bacterial CoCoNDM-1 expressed in Escherichia coli BL21(DE3) assessed as CoCoNDM-1-compound ternary complex formation at 1 to 2 equiv after 30 mins by UV-Visible spectroscopic method; outline: as §2
Bacteria [15] = experiment: Binding affinity to bacterial NDM-1 expressed in Escherichia coli BL21(DE3) assessed as increase in intrinsic tryptophan fluorescence up to 32 uM after 30 mins by luminescence spectrometric method relative to control; outline: as §3
Bacteria [16] = experiment: Inhibition of bacterial MBP-fused NDM1 expressed in Escherichia coli BL21(DE3) ausing fluorocillin as substrate preincubated for 20 mins followed by substrate addition measured at 1 sec time interval for 25 mins in presence of ZnSO4 by fluorescence assay
[17] = Metal chelating activity assessed as Co2+-compound complex formation at 1 equiv by 1H NMR spectroscopic method; type: functional
Outline: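 Apo-NDM-1 concentrated to ~1 mM and given 2 equivalents of CoCl2, in 50 mM HEPES, 150 mM NaCl, 10% D2O, pH 6.8. Compounds, from DMSO stocks of 50–100 mM, titrated in. 1H NMR spectra recorded at 292 K at 300.16 MHz.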

Beta-lactamase VIM-2 = Beta-lactamase VIM-2 (Pseudomonas aeruginosa, UniProt Q9K2N0); experiment: Inhibition of Pseudomonas aeruginosa VIM2 expressed in Escherichia coli BL21(DE3) using fluorocillin as substrate preincubated for 10 mins followed by substrate addition measured after 20 mins by HTS assay

IC50 [1]: 800 nM | IC50 [2]: 1070 nM
Compound: COc1cccc(-c2cc(C(=O)O)nc(C(=O)O)c2)c1

IC50 [1]: 430 nM | IC50 [2]: 380 nM
Compound: COc1ccc(-c2cc(C(=O)O)nc(C(=O)O)c2)cc1

IC50 [1]: > 50000 nM
Compound: O=C(O)c1cccc(C(=O)NCc2cccs2)n1

IC50 [1]: 3400 nM
Compound: O=C(O)c1cc(Nc2ccccc2)cc(C(=O)O)n1

IC50 [1]: > 50000 nM
Compound: CC(C)CNC(=O)c1cccc(C(=O)O)n1

IC50 [1]: > 50000 nM
Compound: CC(C)NC(=O)c1cccc(C(=O)O)n1

IC50 [1]: 990 nM | IC50 [2]: 930 nM
Compound: CC(=O)Nc1cccc(-c2cc(C(=O)O)nc(C(=O)O)c2)c1

IC50 [1]: > 50000 nM
Compound: O=C(O)c1cccc(C(=O)NCc2ccco2)n1

IC50 [1]: 22000 nM
Compound: CC(C)[C@@H](NC(=O)c1cccc(C(=O)O)n1)C(=O)O

IC50 [1]: 500 nM | IC50 [2]: 500 nM
Compound: COc1ccccc1-c1cc(C(=O)O)nc(C(=O)O)c1

IC50 [1]: > 50000 nM
Compound: COc1ccc(NC(=O)c2cccc(C(=O)O)n2)cc1

IC50 [1]: > 50000 nM
Compound: O=C(O)c1cccc(C(=O)NCc2ccc3c(c2)OCO3)n1

IC50 [1]: 4500 nM
Compound: COc1ccc(Nc2cc(C(=O)O)nc(C(=O)O)c2)cc1

IC50 [1]: > 50000 nM
Compound: O=C(O)c1cccc(C(=O)Nc2ccccc2)n1

IC50 [1]: > 50000 nM
Compound: O=C(O)c1cccc(C(=O)NC2CCCC2)n1

IC50 [1]: > 50000 nM
Compound: COc1ccc(CNC(=O)c2cccc(C(=O)O)n2)cc1

inhibition [9]: > 60% | inhibition [10]: > 60% | inhibition (Bacteria [11]): > 60%
Compound: O=C(O)c1ccc2cccc(O)c2n1

IC50 [1]: > 50000 nM
Compound: O=C(O)c1cccc(C(=O)NCCc2cccs2)n1

IC50 [1]: > 50000 nM
Compound: O=C(O)c1cccc(C(=O)NCCc2ccccc2)n1

IC50 [1]: 7200 nM
Compound: COc1ccc(CNc2cc(C(=O)O)nc(C(=O)O)c2)cc1

IC50 [1]: 24000 nM
Compound: O=C(O)c1cccc(C(=O)NCc2nccs2)n1

IC50 [1]: > 50000 nM
Compound: O=C(O)c1cccc(C(=O)NCC2CCCO2)n1 (stereo unspecified)

IC50 [1]: > 50000 nM
Compound: O=C(O)c1cccc(C(=O)NCc2ccccc2)n1

IC50 [1]: 49000 nM
Compound: O=C(O)CNC(=O)c1cccc(C(=O)O)n1

The next lines start with the compound.

Compound: O=C(O)CN(CCN(CC(=O)O)CC(=O)O)CC(=O)O
Activity (Bacteria [3]): Active | Activity (Bacteria [4]): Active | Activity (Bacteria [5]): Active | Activity (Bacteria [6]): < 10% | Activity [7]: inactive

Compound: N[C@@H](CN[C@@H](CN[C@@H](CC(=O)O)C(=O)O)C(=O)O)C(=O)O
IC50 [8]: 4000 nM

Compound: O=C(O)c1cccc(C(=O)NC2CCCCC2)n1
IC50 [1]: > 50000 nM

Compound: O=C(O)c1cc(NCc2ccccc2)cc(C(=O)O)n1
IC50 [1]: 8400 nM

Compound: O=C(Cc1ccccc1)Nc1cccc(-c2cc(C(=O)O)nc(C(=O)O)c2)c1
IC50 [1]: 860 nM | IC50 [2]: 590 nM

Compound: CN(C)c1ccc(-c2cc(C(=O)O)nc(C(=O)O)c2)cc1
IC50 [1]: 570 nM | IC50 [2]: 190 nM

Compound: Oc1c(I)cc(Cl)c2cccnc12
inhibition [9]: > 60% | inhibition [10]: > 60% | inhibition (Bacteria [11]): > 60%

Compound: Nc1ccc(-c2cc(C(=O)O)nc(C(=O)O)c2)cc1
IC50 [1]: 1030 nM | IC50 [2]: 540 nM

Compound: O=C(O)c1cc(NCc2cccs2)cc(C(=O)O)n1
IC50 [1]: 5200 nM

Compound: O=C(O)c1cc(-c2ccc(O)cc2)cc(C(=O)O)n1
IC50 [1]: 660 nM | IC50 [2]: 390 nM

Compound: O=C(O)c1cc(-c2cccc(O)c2)cc(C(=O)O)n1
IC50 [1]: 600 nM | IC50 [2]: 430 nM

Compound: C[C@H](CS)C(=O)N1CCC[C@H]1C(=O)O
Activity (Bacteria [12]): Active | Activity (Bacteria [13]): Active | Activity (Bacteria [14]): Active | Activity (Bacteria [5]): inactive | Activity (Bacteria [15]): 10% | Activity [7]: inactive

Compound: O=C(O)c1cc(Cl)cc(C(=O)O)n1
IC50 [1]: 5000 nM

Compound: O=C(Nc1cccc(-c2cc(C(=O)O)nc(C(=O)O)c2)c1)c1ccccc1
IC50 [1]: 860 nM | IC50 [2]: 130 nM

Compound: CN(C)c1cccc(-c2cc(C(=O)O)nc(C(=O)O)c2)c1
IC50 [1]: 820 nM | IC50 [2]: 430 nM

Compound: c1ccc(C2=NCCS2)nc1
inhibition [9]: > 60% | inhibition [10]: > 60% | inhibition (Bacteria [11]): > 60%

Compound: O=C(O)c1cccc(-c2cc(C(=O)O)nc(C(=O)O)c2)c1
IC50 [1]: 890 nM | IC50 [2]: 200 nM

Compound: O=C(O)c1cc(NCc2ccco2)cc(C(=O)O)n1
IC50 [1]: 4900 nM

Compound: O=C(O)c1cc(-c2ccccc2O)cc(C(=O)O)n1
IC50 [1]: 520 nM | IC50 [2]: 130 nM

Compound: O=C(O)c1cc(NCc2ccc3c(c2)OCO3)cc(C(=O)O)n1
IC50 [1]: 5800 nM

Compound: O=C(O)c1cccc(C(=O)O)n1 [DIPICOLINIC ACID]
inhibition [9]: > 60% | inhibition [10]: > 60% | inhibition (Bacteria [11]): > 60% | IC50 [1]: 520 nM | IC50 [2]: 410 nM | inhibition (Bacteria [16]): inactive | Activity (Bacteria [3]): Active | Activity [17]: Active | Activity (Bacteria [13]): Active | Activity (Bacteria [4]): Active | Activity (Bacteria [5]): Active | Activity (Bacteria [6]): 20% | IC50 (Beta-lactamase VIM-2): 1660 nM

Compound: O=C(O)c1cc(NCCc2ccccc2)cc(C(=O)O)n1
IC50 [1]: 9100 nM

Compound: NCCNCc1ccc(C(=O)N[C@H]2Cc3cccc(C(=O)O)c3O[B-]2(O)O)cc1
IC50 [8]: 4 nM

Compound: O=C(O)c1cccc(C(=O)N2CCCCC2)n1
IC50 [1]: > 50000 nM

Compound: c1cnc2c(c1)ccc1cccnc12
inhibition [9]: > 60% | inhibition [10]: > 60% | inhibition (Bacteria [11]): > 60%

Compound: O=C(O)c1cc(-c2ccccc2)cc(C(=O)O)n1
IC50 [1]: 990 nM

Compound: Oc1ccc[nH]c1=S
inhibition [9]: > 60% | inhibition [10]: > 60% | inhibition (Bacteria [11]): > 60%

Compound: CN(C)c1cc(C(=O)O)nc(C(=O)O)c1
IC50 [1]: 13600 nM
